For 14 compounds, Activity results are on record in ChEMBL document CHEMBL1152508, “Interaction of drug based binuclear mixed-ligand complexes with DNA” (2009).

Common to all, as to assay type: functional
For one assay, the system named is Pseudomonas aeruginosa. As to the kind of experiment: Antibacterial activity against Pseudomonas aeruginosa after 24 hrs by twofold serial dilution method. In short, it runs like this: (§1)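 Bacteria activated by inoculation into luria broth for 24 h at 30 °C. Compounds dissolved in DMSO, then diluted in luria broth as twofold serial concentrations. Test cultures incubated 24 h at 37 °C. MIC taken as the lowest concentration giving complete inhibition of growth.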

In a further assay the test system is Escherichia coli. As to the kind of experiment: Antibacterial activity against Escherichia coli after 24 hrs by twofold serial dilution method. The method, boiled down: as §1
For the next assay, the system named is Staphylococcus aureus. The assay can be described thus: Antibacterial activity against Staphylococcus aureus after 24 hrs by twofold serial dilution method. In short, it runs like this:
as §1

Another assay relates to Serratia marcescens. As to the kind of experiment: Antibacterial activity against Serratia marcescens after 24 hrs by twofold serial dilution method. The method, boiled down: as §1
For the next assay, the system named is Bacillus subtilis. The assay can be described thus: Antibacterial activity against Bacillus subtilis after 24 hrs by twofold serial dilution method. In short, it runs like this:
as §1

In the case of `COc1ccc(/C=N/CC/N=C/c2ccc(OC)cc2)cc1`, the Activity in the assay on Pseudomonas aeruginosa came out at 1855 µM; in the assay with Escherichia coli, 2193 µM; with Staphylococcus aureus, 1687 µM; in the assay on Serratia marcescens, 1687 µM; in the assay on Bacillus subtilis, 1518 µM.

Turning to `C/C(=N/c1ccccc1/N=C(\C)c1ccccc1)c1ccccc1`, the Activity amounted to 1920 µM in the assay with Pseudomonas aeruginosa; 2080 µM in the assay with Escherichia coli; 1760 µM in the assay on Staphylococcus aureus; 1760 µM in the assay on Serratia marcescens; 1600 µM in the assay with Bacillus subtilis.

Take `Nc1cccc2cccc(N)c12`: the Activity in the assay with Pseudomonas aeruginosa was found to be 3792 µM; in the assay with Escherichia coli, 4108 µM; with Staphylococcus aureus it was 3160 µM; in the assay with Serratia marcescens, 4108 µM; in the assay on Bacillus subtilis, 3476 µM.

`COc1ccc(/N=C(C)\C(C)=N\c2ccc(OC)cc2)cc1`: the Activity in the assay with Pseudomonas aeruginosa was 2193 µM; in the assay with Escherichia coli, 2361 µM; in the assay on Staphylococcus aureus, 1855 µM; with Serratia marcescens, 2024 µM; in the assay with Bacillus subtilis, 1518 µM.

Consider `Nc1ccccc1N`, for which the Activity was determined as 6010 µM in the assay with Pseudomonas aeruginosa; 6473 µM in the assay on Escherichia coli; 5086 µM in the assay on Staphylococcus aureus; 6010 µM with Serratia marcescens; 5548 µM in the assay with Bacillus subtilis.

As to `O=C(O)c1cn(C2CC2)c2cc(N3CCNCC3)c(F)cc2c1=O` [CIPROFLOXACIN], the Activity came to 1.36 µM in the assay on Pseudomonas aeruginosa; 1.36 µM in the assay with Escherichia coli; 1.63 µM in the assay with Staphylococcus aureus; 1.63 µM in the assay with Serratia marcescens; 1.09 µM with Bacillus subtilis.

In the case of `CCN1CCN(c2cc3c(cc2F)c(=O)c(C(=O)O)cn3C2CC2)CC1` [ENROFLOXACIN], the Activity in the assay on Pseudomonas aeruginosa was 1.39 µM; in the assay with Escherichia coli it was 1.39 µM; with Staphylococcus aureus it was 1.95 µM; in the assay on Serratia marcescens, 1.67 µM; in the assay with Bacillus subtilis, 3.9 µM.

On to `NCCN` [ETHYLENEDIAMINE], for which the Activity with Pseudomonas aeruginosa worked out at 10815 µM; with Escherichia coli, 10815 µM; with Staphylococcus aureus, 8319 µM; with Serratia marcescens it was 9983 µM; in the assay on Bacillus subtilis, 9151 µM.

On to `COc1c(N2CCNC(C)C2)c(F)cc2c(=O)c(C(=O)O)cn(C3CC3)c12` (stereo not given) [GATIFLOXACIN], for which the Activity was 1.01 µM in the assay with Pseudomonas aeruginosa; 2.93 µM in the assay on Escherichia coli; 5.06 µM in the assay with Staphylococcus aureus; 2.93 µM with Serratia marcescens; 4 µM in the assay with Bacillus subtilis.

As for `C[C@H]1COc2c(N3CCN(C)CC3)c(F)cc3c(=O)c(C(=O)O)cn1c23.C[C@H]1COc2c(N3CCN(C)CC3)c(F)cc3c(=O)c(C(=O)O)cn1c23.O` [LEVOFLOXACIN], the Activity in the assay with Pseudomonas aeruginosa was 1.66 µM; in the assay with Escherichia coli, 0.97 µM; in the assay with Staphylococcus aureus, 1.66 µM; in the assay with Serratia marcescens, 1.67 µM; in the assay on Bacillus subtilis, 2.21 µM.

Regarding `CCn1cc(C(=O)O)c(=O)c2cc(F)c(N3CCNCC3)cc21` [NORFLOXACIN], the Activity in the assay with Pseudomonas aeruginosa came out at 3.76 µM; with Escherichia coli it was 2.82 µM; in the assay on Staphylococcus aureus, 2.5 µM; with Serratia marcescens, 4.07 µM; with Bacillus subtilis it was 2.51 µM.

Consider `CC1COc2c(N3CCN(C)CC3)c(F)cc3c(=O)c(C(=O)O)cn1c23` (stereo not given) [OFLOXACIN], for which the Activity in the assay with Pseudomonas aeruginosa was 2.21 µM; with Escherichia coli it was 1.38 µM; in the assay with Staphylococcus aureus, 1.94 µM; with Serratia marcescens, 1.66 µM; in the assay on Bacillus subtilis, 1.38 µM.

For the compound `CCn1cc(C(=O)O)c(=O)c2cc(F)c(N3CCN(C)CC3)cc21` [PEFLOXACIN], the Activity in the assay with Pseudomonas aeruginosa was found to be 5.7 µM; with Escherichia coli, 2.7 µM; in the assay with Staphylococcus aureus, 2.1 µM; in the assay with Serratia marcescens, 5.1 µM; with Bacillus subtilis, 2.4 µM.

Turning to `C[C@@H]1CN(c2c(F)c(N)c3c(=O)c(C(=O)O)cn(C4CC4)c3c2F)C[C@H](C)N1` [SPARFLOXACIN], the Activity is 1.53 µM with Pseudomonas aeruginosa; 1.27 µM in the assay on Escherichia coli; 1.27 µM in the assay with Staphylococcus aureus; 1.53 µM in the assay with Serratia marcescens; 2.04 µM in the assay on Bacillus subtilis.
